As a reminder, the inhibition is the change of the read-out against control, counted positive when it falls.

This is an account of results in ChEMBL document CHEMBL5653631, “A Potent and Selective ULK1 Inhibitor Suppresses Autophagy and Sensitizes Cancer Cells to Nutrient Stress” (iScience, 2018).

Assay [1] has as its target Vascular endothelial growth factor receptor 3 (Homo sapiens) (UniProt P35916). In words: Inhibition of human recombinant FLT4 at 15 nM related to control ULK1.
The target of assay [2] is T1, Aurora kinase C (Homo sapiens) (UniProt Q9UQB9).
T1 sequence (whole entry): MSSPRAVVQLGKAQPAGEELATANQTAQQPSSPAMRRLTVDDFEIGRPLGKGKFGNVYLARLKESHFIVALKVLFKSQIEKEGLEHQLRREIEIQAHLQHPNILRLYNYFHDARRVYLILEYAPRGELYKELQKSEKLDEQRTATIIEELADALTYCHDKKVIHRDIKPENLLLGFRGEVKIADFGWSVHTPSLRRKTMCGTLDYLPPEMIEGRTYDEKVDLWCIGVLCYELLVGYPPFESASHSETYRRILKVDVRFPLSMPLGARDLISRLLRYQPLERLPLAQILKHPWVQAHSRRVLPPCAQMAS
In words: Inhibition of human recombinant AurC at 15 nM related to control ULK1.

Assay [3] deals with Tyrosine-protein kinase Tec (Homo sapiens) (UniProt P42680). In words: Inhibition of human recombinant TEC at 15 nM in presence of ATP by radiometric assay relative to control.
In assay [4] the target is Rhodopsin kinase GRK7 (Homo sapiens) (UniProt Q8WTQ7). In words: Inhibition of human recombinant GPRK7 at 15 nM related to control ULK1.
Chain of Rhodopsin kinase GRK7 (Homo sapiens) (Q8WTQ7 whole entry, looked up): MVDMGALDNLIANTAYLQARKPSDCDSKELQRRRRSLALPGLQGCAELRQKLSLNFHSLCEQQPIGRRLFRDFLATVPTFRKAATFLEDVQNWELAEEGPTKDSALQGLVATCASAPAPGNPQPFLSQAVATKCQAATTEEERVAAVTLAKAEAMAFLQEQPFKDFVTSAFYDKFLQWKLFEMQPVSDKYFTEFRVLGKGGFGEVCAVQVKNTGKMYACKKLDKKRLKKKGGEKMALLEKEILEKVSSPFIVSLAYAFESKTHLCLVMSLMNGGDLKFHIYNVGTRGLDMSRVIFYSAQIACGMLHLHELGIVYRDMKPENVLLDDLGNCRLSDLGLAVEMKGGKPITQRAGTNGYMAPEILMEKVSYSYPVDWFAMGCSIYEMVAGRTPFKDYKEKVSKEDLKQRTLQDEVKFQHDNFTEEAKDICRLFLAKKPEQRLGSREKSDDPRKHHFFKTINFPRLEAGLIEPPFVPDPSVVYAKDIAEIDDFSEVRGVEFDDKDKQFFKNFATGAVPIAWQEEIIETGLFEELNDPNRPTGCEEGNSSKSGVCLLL
Assay [5] has as its target Mitogen-activated protein kinase 8 (Homo sapiens) (UniProt P45983). In words: Inhibition of human recombinant JNK1 at 15 nM in presence of ATP by radiometric assay relative to control.
For assay [6], the target named is Cyclin-dependent kinase 1 (Homo sapiens) (UniProt P06493). As to the kind of experiment: Inhibition of human recombinant CDC2 at 40 nM related to control ULK1.
Chain of Cyclin-dependent kinase 1 (Homo sapiens) (P06493 whole entry, looked up, the tested form may be a part): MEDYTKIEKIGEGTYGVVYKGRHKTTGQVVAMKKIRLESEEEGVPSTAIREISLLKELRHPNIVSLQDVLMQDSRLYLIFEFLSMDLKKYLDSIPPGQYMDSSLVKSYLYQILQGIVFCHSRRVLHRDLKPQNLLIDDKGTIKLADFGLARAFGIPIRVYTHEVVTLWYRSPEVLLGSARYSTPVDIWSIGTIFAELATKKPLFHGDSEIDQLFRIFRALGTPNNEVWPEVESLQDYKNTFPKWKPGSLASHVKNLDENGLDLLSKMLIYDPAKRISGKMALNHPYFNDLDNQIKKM
Assay [7] has as its target LIM domain kinase 1 (Homo sapiens) (UniProt P53667). In words: Inhibition of human recombinant LIMK1 at 40 nM related to control ULK1.
Assay [8] has as its target Phosphorylase b kinase gamma catalytic chain, skeletal muscle/heart isoform (Homo sapiens) (UniProt Q16816). As to the kind of experiment: Inhibition of human recombinant PHKg1 at 40 nM in presence of ATP by radiometric assay relative to control.
Assay [9] has as its target Dual specificity protein kinase CLK2 (Homo sapiens) (UniProt P49760). In words: Inhibition of human recombinant CLK2 at 40 nM in presence of ATP by radiometric assay relative to control.
For assay [10], the target named is Mast/stem cell growth factor receptor Kit (Homo sapiens) (UniProt P10721). In words: Inhibition of human recombinant KIT at 40 nM related to control ULK1.
Chain of Mast/stem cell growth factor receptor Kit (Homo sapiens) (P10721 whole entry): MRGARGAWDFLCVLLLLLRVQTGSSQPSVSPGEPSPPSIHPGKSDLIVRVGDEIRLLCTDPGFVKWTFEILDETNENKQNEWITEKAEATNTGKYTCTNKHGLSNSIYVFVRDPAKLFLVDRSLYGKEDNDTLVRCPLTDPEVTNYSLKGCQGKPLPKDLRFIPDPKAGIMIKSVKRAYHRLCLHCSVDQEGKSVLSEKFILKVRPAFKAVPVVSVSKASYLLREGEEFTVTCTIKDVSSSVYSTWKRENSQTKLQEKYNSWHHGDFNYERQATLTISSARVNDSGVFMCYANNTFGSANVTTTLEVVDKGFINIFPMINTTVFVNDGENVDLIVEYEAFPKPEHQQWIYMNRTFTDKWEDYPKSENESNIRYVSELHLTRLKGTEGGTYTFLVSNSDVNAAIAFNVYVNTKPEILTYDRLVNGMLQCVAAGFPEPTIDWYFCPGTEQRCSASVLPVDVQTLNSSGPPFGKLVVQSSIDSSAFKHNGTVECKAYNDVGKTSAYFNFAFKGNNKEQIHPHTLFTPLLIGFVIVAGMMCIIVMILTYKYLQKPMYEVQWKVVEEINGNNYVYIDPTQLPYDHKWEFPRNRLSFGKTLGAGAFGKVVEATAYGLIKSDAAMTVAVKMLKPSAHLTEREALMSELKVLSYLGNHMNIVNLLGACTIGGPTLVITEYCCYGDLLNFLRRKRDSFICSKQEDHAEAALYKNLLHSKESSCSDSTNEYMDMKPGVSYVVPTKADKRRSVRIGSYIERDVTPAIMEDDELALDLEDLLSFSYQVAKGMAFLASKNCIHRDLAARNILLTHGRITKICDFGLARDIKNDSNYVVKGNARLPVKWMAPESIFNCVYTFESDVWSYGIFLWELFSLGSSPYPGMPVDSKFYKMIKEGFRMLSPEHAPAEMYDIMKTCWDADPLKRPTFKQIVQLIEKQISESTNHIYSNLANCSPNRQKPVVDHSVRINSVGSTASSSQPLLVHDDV
In assay [11] the target is Cyclin-dependent kinase-like 3 (Homo sapiens) (UniProt Q8IVW4). In words: Inhibition of human recombinant CDKL3 at 40 nM in presence of ATP by radiometric assay relative to control.
Assay [12] concerns the target Ephrin type-A receptor 5 (Homo sapiens) (UniProt P54756). As to the kind of experiment: Inhibition of human recombinant EphA5 at 40 nM related to control ULK1.
The target in assay [13] is RAC-alpha serine/threonine-protein kinase (Homo sapiens) (UniProt P31749). As to the kind of experiment: Inhibition of human recombinant AKT1 at 40 nM related to control ULK1. The procedure, abridged: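 Radiometric activity assays in a panel of 327 human recombinant kinases, each run in duplicate at one inhibitor concentration. Activity remaining is expressed as percent of vehicle control, and percent inhibition is calculated as 100% minus percent activity remaining.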
Chain of RAC-alpha serine/threonine-protein kinase (Homo sapiens) (P31749 whole entry): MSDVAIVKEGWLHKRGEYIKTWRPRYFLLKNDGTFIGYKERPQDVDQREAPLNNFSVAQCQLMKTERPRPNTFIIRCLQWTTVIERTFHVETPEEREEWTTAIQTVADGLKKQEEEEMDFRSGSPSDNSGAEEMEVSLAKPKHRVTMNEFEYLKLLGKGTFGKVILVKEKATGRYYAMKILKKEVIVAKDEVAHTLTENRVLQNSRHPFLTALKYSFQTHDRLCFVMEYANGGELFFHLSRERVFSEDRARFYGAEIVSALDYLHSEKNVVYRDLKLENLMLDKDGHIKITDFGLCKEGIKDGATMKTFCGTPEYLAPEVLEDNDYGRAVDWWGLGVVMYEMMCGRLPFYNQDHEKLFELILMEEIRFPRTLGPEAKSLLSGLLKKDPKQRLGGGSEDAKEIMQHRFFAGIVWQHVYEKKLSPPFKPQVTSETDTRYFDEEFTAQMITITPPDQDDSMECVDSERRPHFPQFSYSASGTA

Assay [14] addresses Tyrosine-protein kinase Fgr (Homo sapiens) (UniProt P09769). As to the kind of experiment: Inhibition of human recombinant FGR at 40 nM related to control ULK1.
For assay [15], the target named is Rhodopsin kinase GRK7 (Homo sapiens) (UniProt Q8WTQ7). In words: Inhibition of human recombinant GPRK7 at 500 nM in presence of ATP by radiometric assay relative to control.
Assay [16] concerns the target Ribosomal protein S6 kinase alpha-4 (Homo sapiens) (UniProt O75676). In words: Inhibition of human recombinant MSK2 at 500 nM related to control ULK1.
In assay [17] the target is cAMP-dependent protein kinase catalytic subunit alpha (Homo sapiens) (UniProt P17612). In words: Inhibition of human recombinant PKACalpha at 500 nM in presence of ATP by radiometric assay relative to control.
For assay [18], the target named is T2, MAPK/MAK/MRK overlapping kinase (Homo sapiens) (UniProt Q9UQ07).
T2 sequence (whole entry): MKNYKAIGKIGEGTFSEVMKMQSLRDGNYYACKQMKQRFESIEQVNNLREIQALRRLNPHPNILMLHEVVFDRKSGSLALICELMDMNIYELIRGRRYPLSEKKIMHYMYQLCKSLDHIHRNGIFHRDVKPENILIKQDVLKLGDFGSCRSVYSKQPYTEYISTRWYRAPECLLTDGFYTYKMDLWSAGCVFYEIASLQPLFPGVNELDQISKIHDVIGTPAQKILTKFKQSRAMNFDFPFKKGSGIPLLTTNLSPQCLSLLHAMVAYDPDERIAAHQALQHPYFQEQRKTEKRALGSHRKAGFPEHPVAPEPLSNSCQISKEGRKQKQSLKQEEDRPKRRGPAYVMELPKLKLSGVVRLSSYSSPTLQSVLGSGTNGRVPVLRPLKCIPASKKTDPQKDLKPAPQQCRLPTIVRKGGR
As to the kind of experiment: Inhibition of human recombinant MOK at 500 nM related to control ULK1.

Assay [19] has as its target Mitogen-activated protein kinase kinase kinase kinase 1 (Homo sapiens) (UniProt Q92918). As to the kind of experiment: Inhibition of human recombinant HPK1 at 500 nM in presence of ATP by radiometric assay relative to control.
Assay [20] has as its target LIM domain kinase 1 (Homo sapiens) (UniProt P53667). In words: Inhibition of human recombinant LIMK1 at 500 nM in presence of ATP by radiometric assay relative to control.

Chain of LIM domain kinase 1 (Homo sapiens) (P53667 whole entry, looked up, the tested form may be a part, canonical isoform): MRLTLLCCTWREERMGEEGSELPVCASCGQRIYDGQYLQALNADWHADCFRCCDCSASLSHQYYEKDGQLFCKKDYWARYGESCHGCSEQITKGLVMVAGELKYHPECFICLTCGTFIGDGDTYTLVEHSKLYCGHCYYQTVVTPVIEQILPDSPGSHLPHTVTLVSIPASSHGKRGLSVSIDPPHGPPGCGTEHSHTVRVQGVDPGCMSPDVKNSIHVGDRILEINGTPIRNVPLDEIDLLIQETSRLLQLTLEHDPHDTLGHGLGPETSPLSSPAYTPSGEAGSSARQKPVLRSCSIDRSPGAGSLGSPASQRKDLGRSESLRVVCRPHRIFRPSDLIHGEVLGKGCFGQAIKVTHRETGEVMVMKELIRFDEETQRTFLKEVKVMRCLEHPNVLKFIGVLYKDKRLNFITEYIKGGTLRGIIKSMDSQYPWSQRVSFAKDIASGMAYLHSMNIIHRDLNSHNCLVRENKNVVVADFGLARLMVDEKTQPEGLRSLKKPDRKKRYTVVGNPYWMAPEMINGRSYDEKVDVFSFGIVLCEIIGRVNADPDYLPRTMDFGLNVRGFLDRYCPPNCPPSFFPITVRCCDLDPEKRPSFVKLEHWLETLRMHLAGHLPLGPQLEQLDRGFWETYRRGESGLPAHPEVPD
Chain of Mitogen-activated protein kinase kinase kinase kinase 1 (Homo sapiens) (Q92918 whole entry, looked up, the tested form may be a part): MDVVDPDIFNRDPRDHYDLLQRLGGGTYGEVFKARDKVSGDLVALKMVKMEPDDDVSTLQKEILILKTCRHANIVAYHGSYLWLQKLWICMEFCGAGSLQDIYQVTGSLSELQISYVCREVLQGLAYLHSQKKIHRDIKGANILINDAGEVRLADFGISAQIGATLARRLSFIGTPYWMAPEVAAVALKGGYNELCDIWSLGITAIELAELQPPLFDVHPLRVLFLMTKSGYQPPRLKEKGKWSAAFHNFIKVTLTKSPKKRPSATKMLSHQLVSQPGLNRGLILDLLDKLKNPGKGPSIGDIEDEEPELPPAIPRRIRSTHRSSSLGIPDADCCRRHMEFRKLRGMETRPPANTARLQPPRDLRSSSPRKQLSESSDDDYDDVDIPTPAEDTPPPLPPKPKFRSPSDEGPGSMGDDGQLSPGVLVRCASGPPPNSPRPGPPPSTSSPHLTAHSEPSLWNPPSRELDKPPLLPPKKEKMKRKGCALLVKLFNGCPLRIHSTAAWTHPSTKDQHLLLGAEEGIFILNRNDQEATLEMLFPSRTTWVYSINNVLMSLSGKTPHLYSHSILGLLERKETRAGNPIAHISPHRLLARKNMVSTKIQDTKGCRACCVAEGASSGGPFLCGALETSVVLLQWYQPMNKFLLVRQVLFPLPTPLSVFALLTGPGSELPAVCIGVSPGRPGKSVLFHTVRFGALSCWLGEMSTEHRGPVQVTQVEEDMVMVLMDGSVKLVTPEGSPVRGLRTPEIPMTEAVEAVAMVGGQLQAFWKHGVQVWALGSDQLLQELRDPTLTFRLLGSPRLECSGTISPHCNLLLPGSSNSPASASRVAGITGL
Chain of Ribosomal protein S6 kinase alpha-4 (Homo sapiens) (O75676 whole entry, looked up): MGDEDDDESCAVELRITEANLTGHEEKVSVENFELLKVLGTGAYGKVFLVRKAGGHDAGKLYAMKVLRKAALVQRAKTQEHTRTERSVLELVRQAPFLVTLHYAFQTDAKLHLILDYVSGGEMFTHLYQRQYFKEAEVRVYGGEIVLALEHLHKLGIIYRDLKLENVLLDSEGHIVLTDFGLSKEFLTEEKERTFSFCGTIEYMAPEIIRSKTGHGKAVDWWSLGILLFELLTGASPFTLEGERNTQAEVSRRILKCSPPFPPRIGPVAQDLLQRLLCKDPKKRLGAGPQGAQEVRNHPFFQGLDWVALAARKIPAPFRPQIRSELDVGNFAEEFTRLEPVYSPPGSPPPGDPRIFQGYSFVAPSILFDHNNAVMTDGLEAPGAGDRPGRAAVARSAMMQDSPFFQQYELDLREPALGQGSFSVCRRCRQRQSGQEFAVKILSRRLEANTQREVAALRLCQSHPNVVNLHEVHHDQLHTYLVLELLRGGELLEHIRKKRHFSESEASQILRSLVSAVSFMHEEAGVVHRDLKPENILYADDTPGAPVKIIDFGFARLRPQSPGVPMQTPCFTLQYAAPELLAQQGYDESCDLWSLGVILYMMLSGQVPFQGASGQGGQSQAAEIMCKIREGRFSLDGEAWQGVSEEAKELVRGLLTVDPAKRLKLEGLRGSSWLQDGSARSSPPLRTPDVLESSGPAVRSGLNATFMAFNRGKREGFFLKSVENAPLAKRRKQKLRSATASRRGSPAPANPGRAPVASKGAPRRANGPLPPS
Chain of Mitogen-activated protein kinase 8 (Homo sapiens) (P45983 whole entry): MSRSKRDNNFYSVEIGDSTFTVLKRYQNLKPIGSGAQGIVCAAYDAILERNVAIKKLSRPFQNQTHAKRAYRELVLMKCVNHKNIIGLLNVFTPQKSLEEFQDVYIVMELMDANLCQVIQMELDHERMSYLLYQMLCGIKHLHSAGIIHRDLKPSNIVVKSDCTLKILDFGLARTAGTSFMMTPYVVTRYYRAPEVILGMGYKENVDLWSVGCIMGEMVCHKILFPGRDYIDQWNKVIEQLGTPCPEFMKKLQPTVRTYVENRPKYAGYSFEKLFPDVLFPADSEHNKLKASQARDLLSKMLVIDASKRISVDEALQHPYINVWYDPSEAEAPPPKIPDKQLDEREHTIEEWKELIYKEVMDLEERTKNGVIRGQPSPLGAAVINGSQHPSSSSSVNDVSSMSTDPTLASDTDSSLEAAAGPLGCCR

For the molecule `CC(C)[C@H](NC(=O)c1cc(-c2cnn3cc(-c4ccc(OCCN5CCCCC5)cc4)cnc23)cs1)C(F)(F)F`, the fold change (FC) was 0.4 in assay [1], 0.09 in [2] and 0 in [4]. For the same molecule, the values for the inhibition in assay [3] and in assay [5] were 0% and 8%, respectively.

Consider `O=C(N[C@@H](C1CC1)C(F)(F)F)c1cc(-c2cnn3cc(-c4ccc(F)cc4)cnc23)cs1`, for which the fold change (FC) in [6] was 0.62; in assay [7], 0.21; in assay [10], 0; in assay [12], 0; in [13], 0; in assay [14] it was 0.05. Also, the inhibition in [8] came out at 12%; in assay [9], 19%; in assay [11], 39%.

Consider `CNC(=O)c1ccccc1Oc1nc(Nc2cc(OC)c(OC)c(OC)c2)ncc1Br`, for which the inhibition stood at 10% in [15], 0% in assay [17], 32% in [19] and 2% in assay [20]. For the same molecule, the fold change (FC) was found to be 0 in assay [16] and 0.03 in assay [18].
